# Results collected from several papers.
# Lines come from different studies, so protocols differ.
# gyrA: DNA gyrase subunit A (gyrA, Escherichia coli K-12, UniProt P0AES4)
# HTR3A: 5-hydroxytryptamine receptor 3A (HTR3A, Homo sapiens, UniProt P46098)
# OPRD1: Delta-type opioid receptor (OPRD1, Homo sapiens, UniProt P41143)
# gag-pol reverse transcriptase: Gag-Pol polyprotein, reverse transcriptase (gag-pol, Human immunodeficiency virus 1, UniProt P03366)
SMILES,target,observed,action,method,quantity,result
Cc1cc(C#N)ccc1C(=O)Nc1ccc(C(=O)N[C@@H](CC(N)=O)C(=O)Nc2ccc(C(=O)Nc3ccc(C(=O)Nc4ccc(C(=O)O)cc4)c(O)c3OC(C)C)cc2)cc1,gyrA,enzyme activity,inhibitor,,IC50,1700 nM
CCCCN1CCC(COC(=O)c2ccc(N)c(OCF)c2)CC1,HTR3A,cell-free assay,,radioligand,Ki,> 10000 nM
CNc1nc(C#Cc2ccc(Cl)s2)nc2c1ncn2[C@H]1[C@H](O)[C@H](O)[C@]2(C(=O)OC(C)C)C[C@H]12,OPRD1,ligand displacement,,radioligand,Ki,> 10000 nM
Cc1cc(C)cc(S(=O)(=O)c2c(C(=O)NCCCCCNS(=O)(=O)c3cccnc3)[nH]c3ccc(Cl)cc23)c1,gag-pol reverse transcriptase,enzyme activity,inhibitor,ELISA,IC50,95 nM
CCn1c(-c2nc3ccc(C(=O)N4CCCC(N)C4)cc3n2C)cc2ccccc21 (stereo not drawn),HTR3A,calcium signal,agonist,,EC50,> 50100 nM
Cc1cc(C)cc(S(=O)(=O)c2c(C(=O)NCCNS(=O)(=O)c3ccccc3F)[nH]c3ccc(Cl)cc23)c1,gag-pol reverse transcriptase,enzyme activity,inhibitor,ELISA,IC50,83 nM
N#Cc1ccc(COc2cccc(C3CCN(Cc4nc5ccc(C(=O)O)cc5n4C[C@@H]4CCO4)CC3)n2)c(F)c1,"Gastric inhibitory polypeptide receptor (GIPR, Homo sapiens, UniProt P48546)",cAMP,agonist,,EC50,> 10000 nM
CC1=C(/C=C/C2=CCC[C@@]3(C)[C@H]2CC[C@@H]3[C@@](C)(O)CCCC(C)C)C[C@@H](O)CC1,"Oxysterols receptor LXR-alpha (NR1H3, Homo sapiens, UniProt Q13133)",coactivator recruitment,agonist,TR-FRET,EC50,10 to 100 nM
CNC(=O)[C@@]12C[C@@H]1[C@@H](n1cnc3c(NC)nc(C#Cc4ccc(Cl)s4)nc31)[C@H](O)[C@@H]2O,OPRD1,ligand displacement,,radioligand,Ki,> 10000 nM
CO[C@@H](C(N)=O)[C@H](NC(=O)c1ccc(NC(=O)c2ccc(C#N)cc2)cc1)C(=O)Nc1ccc(C(=O)Nc2ccc(C(=O)Nc3ccc(C(=O)O)cc3)c(O)c2OC(C)C)cc1,gyrA,enzyme activity,inhibitor,,IC50,400 nM
Cc1cc(C)cc(S(=O)(=O)c2c(C(=O)NCCCCCNS(=O)(=O)c3ccc([N+](=O)[O-])cc3)[nH]c3ccc(Cl)cc23)c1,gag-pol reverse transcriptase,enzyme activity,inhibitor,ELISA,IC50,160 nM
O[C@@H]1[C@H](O)[C@@H]2C[C@@H]2[C@H]1n1cnc2c(NCC(c3ccccc3)c3ccccc3)nc(C#Cc3ccccc3)nc21,OPRD1,ligand displacement,,radioligand,Ki,> 10000 nM
